In ChEMBL document CHEMBL1629597, “In vitro evaluation of the antimicrobial activity of ceftaroline against cephalosporin-resistant isolates of Streptococcus pneumoniae” (2009):
Values after ≈ are worked out from the molar mass of the structure shown.

Columns and labels:
Assay type in all cases: functional
[1] = tested on: Streptococcus pneumoniae; assay: Antimicrobial activity against Streptococcus pneumoniae R6 transformed with Streptococcus pneumoniae 72521 pbp2x, pbp2b and Streptococcus pneumoniae 3191 pbp1a genes by broth microdilution method
Procedure, shortened: (§1)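 Reference broth microdilution MIC per CLSI guidelines, testing ceftaroline, penicillin, ceftriaxone and cefotaxime against susceptible laboratory strain R6 and R6 transformants. The transformants carry pbp and/or murM genes with β-lactam-resistance mutations, or genomic DNA, from donors 3191 (Hungarian clone) and 72521 (French isolate). MICs are in μg/ml.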

[2] = tested on: Streptococcus pneumoniae; assay: Antimicrobial activity against Streptococcus pneumoniae R6 transformed with Streptococcus pneumoniae 72521 murM, pbp2x, pbp2b and Streptococcus pneumoniae 3191 pbp1a genes by broth microdilution method; procedure, shortened: as §1
[3] = tested on: Streptococcus pneumoniae; assay: Antimicrobial activity against Streptococcus pneumoniae R6 transformed with Streptococcus pneumoniae 3191 pbp2x and pbp2b genes by broth microdilution method; procedure, shortened: as §1
[4] = tested on: Streptococcus pneumoniae; assay: Antimicrobial activity against Streptococcus pneumoniae R6 transformed with Streptococcus pneumoniae 3191 pbp2x, pbp2b, murM and Streptococcus pneumoniae 72521 pbp1a genes by broth microdilution method; procedure, shortened: as §1
[5] = tested on: Streptococcus pneumoniae; assay: Antimicrobial activity against Streptococcus pneumoniae R6 transformed with Streptococcus pneumoniae 3191 pbp2b, pbp1a and murM genes by broth microdilution method; procedure, shortened: as §1
[6] = tested on: Streptococcus pneumoniae; assay: Antimicrobial activity against Streptococcus pneumoniae R6 transformed with Streptococcus pneumoniae 3191 pbp2x and pbp1a genes by broth microdilution method; procedure, shortened: as §1
[7] = tested on: Streptococcus pneumoniae; assay: Antimicrobial activity against Streptococcus pneumoniae R6 transformed with Streptococcus pneumoniae 72521 pbp2x gene by broth microdilution method; procedure, shortened: as §1
[8] = tested on: Streptococcus pneumoniae; assay: Antimicrobial activity against Streptococcus pneumoniae R6 transformed with Streptococcus pneumoniae 72521 genomic DNA, pbp2x, pbp1a and pbp2b genes by broth microdilution method; procedure, shortened: as §1
[9] = tested on: Streptococcus pneumoniae; assay: Antimicrobial activity against Streptococcus pneumoniae by broth microdilution method
[10] = tested on: Streptococcus pneumoniae; assay: Antimicrobial activity against Streptococcus pneumoniae R6 transformed with Streptococcus pneumoniae 72521 genomic DNA, pbp2x, pbp1a, pbp2b and Streptococcus pneumoniae 3191 pbp1a genes by broth microdilution method; procedure, shortened: as §1
[11] = tested on: Streptococcus pneumoniae; assay: Antimicrobial activity against Streptococcus pneumoniae R6 transformed with Streptococcus pneumoniae 72521 pbp2x, pbp1a, pbp2b genes and Streptococcus pneumoniae 3191 genomic DNA by broth microdilution method; procedure, shortened: as §1
[12] = tested on: Streptococcus pneumoniae; assay: Antimicrobial activity against Streptococcus pneumoniae R6 transformed with Streptococcus pneumoniae 3191 pbp2x and Streptococcus pneumoniae 72521 pbp2b genes by broth microdilution method; procedure, shortened: as §1
[13] = tested on: Streptococcus pneumoniae; assay: Antimicrobial activity against Streptococcus pneumoniae R6 by broth microdilution method; procedure, shortened: as §1
[14] = tested on: Streptococcus pneumoniae; assay: Antimicrobial activity against Streptococcus pneumoniae R6 transformed with Streptococcus pneumoniae 72521 pbp2x, pbp1a, pbp2b and Streptococcus pneumoniae 3191 murM genes by broth microdilution method; procedure, shortened: as §1
[15] = tested on: Streptococcus pneumoniae; assay: Antimicrobial activity against Streptococcus pneumoniae 3191 by broth microdilution method
[16] = tested on: Streptococcus pneumoniae; assay: Antimicrobial activity against Streptococcus pneumoniae R6 transformed with Streptococcus pneumoniae 3191 pbp2x, pbp2b, pbp1a and Streptococcus pneumoniae 72521 murM genes by broth microdilution method; procedure, shortened: as §1
[17] = tested on: Streptococcus pneumoniae; assay: Antimicrobial activity against Streptococcus pneumoniae R6 transformed with Streptococcus pneumoniae 3191 pbp2x, pbp2b, pbp1a genes by broth microdilution method; procedure, shortened: as §1
[18] = tested on: Streptococcus pneumoniae; assay: Antimicrobial activity against Streptococcus pneumoniae R6 transformed with Streptococcus pneumoniae 72521 pbp2x, pbp1a and pbp2b genes by broth microdilution method; procedure, shortened: as §1
[19] = tested on: Streptococcus pneumoniae; assay: Antimicrobial activity against Streptococcus pneumoniae R6 transformed with Streptococcus pneumoniae 3191 pbp2x gene by broth microdilution method; procedure, shortened: as §1
[20] = tested on: Streptococcus pneumoniae; assay: Antimicrobial activity against Streptococcus pneumoniae 72521 by broth microdilution method
[21] = tested on: Streptococcus pneumoniae; assay: Antimicrobial activity against Streptococcus pneumoniae R6 transformed with Streptococcus pneumoniae 72521 pbp2x and pbp2b genes by broth microdilution method; procedure, shortened: as §1

SMILES | MIC [1] | MIC [2] | MIC [3] | MIC [4] | MIC [5] | MIC [6] | MIC [8] | MIC50 [9] | MIC90 [9] | MIC [10] | MIC [11] | MIC [12] | MIC [13] | MIC [14] | MIC [15] | MIC [16] | MIC [17] | MIC [18] | MIC [19] | MIC [20] | other results
CO/N=C(\C(=O)N[C@@H]1C(=O)N2C(C(=O)O)=C(COC(C)=O)CS[C@H]12)c1csc(N)n1 [CEFOTAXIME] | 2 µg/mL (≈ 4.39 µM) | 4 µg/mL (≈ 8.78 µM) | 0.5 µg/mL (≈ 1.1 µM) | 2 µg/mL (≈ 4.39 µM) | 0.03 µg/mL (≈ 0.0659 µM) | 0.06 µg/mL (≈ 0.132 µM) | 2 µg/mL (≈ 4.39 µM) | 8 µg/mL (≈ 17.6 µM) | 8 µg/mL (≈ 17.6 µM) | 4 µg/mL (≈ 8.78 µM) | 2 µg/mL (≈ 4.39 µM) | 1 µg/mL (≈ 2.2 µM) | 0.03 µg/mL (≈ 0.0659 µM) | 2 µg/mL (≈ 4.39 µM) | 4 µg/mL (≈ 8.78 µM) | 16 µg/mL (≈ 35.1 µM) | 16 µg/mL (≈ 35.1 µM) | 2 µg/mL (≈ 4.39 µM) | 0.03 µg/mL (≈ 0.0659 µM) | 2 µg/mL (≈ 4.39 µM) | MIC [7]: 0.06 µg/mL (≈ 0.132 µM); MIC [21]: 0.5 µg/mL (≈ 1.1 µM)
CC1(C)S[C@@H]2[C@H](NC(=O)Cc3ccccc3)C(=O)N2[C@H]1C(=O)O [PENICILLIN G] | 1 µg/mL (≈ 2.99 µM) | 2 µg/mL (≈ 5.98 µM) | 1 µg/mL (≈ 2.99 µM) | 8 µg/mL (≈ 23.9 µM) | 0.03 µg/mL (≈ 0.0897 µM) | 2 µg/mL (≈ 5.98 µM) | 1 µg/mL (≈ 2.99 µM) | 8 µg/mL (≈ 23.9 µM) | 8 µg/mL (≈ 23.9 µM) | 2 µg/mL (≈ 5.98 µM) | 8 µg/mL (≈ 23.9 µM) | 2 µg/mL (≈ 5.98 µM) | 0.015 µg/mL (≈ 0.0449 µM) | 1 µg/mL (≈ 2.99 µM) | 16 µg/mL (≈ 47.8 µM) | 8 µg/mL (≈ 23.9 µM) | 4 µg/mL (≈ 12 µM) | 0.5 µg/mL (≈ 1.5 µM) | 2 µg/mL (≈ 5.98 µM) | 4 µg/mL (≈ 12 µM) | MIC [7]: 0.5 µg/mL (≈ 1.5 µM); MIC [21]: 0.5 µg/mL (≈ 1.5 µM)
CO/N=C(\C(=O)N[C@@H]1C(=O)N2C(C(=O)O)=C(CSc3nc(=O)c(O)nn3C)CS[C@H]12)c1csc(N)n1 [CEFTRIAXONE] | 2 µg/mL (≈ 3.61 µM) | 4 µg/mL (≈ 7.21 µM) | 1 µg/mL (≈ 1.8 µM) | 4 µg/mL (≈ 7.21 µM) | 0.06 µg/mL (≈ 0.108 µM) | 2 µg/mL (≈ 3.61 µM) | 0.5 µg/mL (≈ 0.902 µM) | 8 µg/mL (≈ 14.4 µM) | 8 µg/mL (≈ 14.4 µM) | 2 µg/mL (≈ 3.61 µM) | 2 µg/mL (≈ 3.61 µM) | 2 µg/mL (≈ 3.61 µM) | 0.03 µg/mL (≈ 0.0541 µM) | 1 µg/mL (≈ 1.8 µM) | 8 µg/mL (≈ 14.4 µM) | 8 µg/mL (≈ 14.4 µM) | 4 µg/mL (≈ 7.21 µM) | 0.5 µg/mL (≈ 0.902 µM) | 2 µg/mL (≈ 3.61 µM) | 4 µg/mL (≈ 7.21 µM) | MIC [7]: 0.5 µg/mL (≈ 0.902 µM); MIC [21]: 1 µg/mL (≈ 1.8 µM)
CC1(C)S[C@@H]2[C@H](NC(=O)[C@H](N)c3ccc(O)cc3)C(=O)N2[C@H]1C(=O)O [AMOXICILLIN] | 0.75 µg/mL (≈ 2.05 µM) | 3 µg/mL (≈ 8.21 µM) | 0.19 µg/mL (≈ 0.52 µM) | 1.5 µg/mL (≈ 4.1 µM) | 0.023 µg/mL (≈ 0.0629 µM) | 0.032 µg/mL (≈ 0.0876 µM) | 1 µg/mL (≈ 2.74 µM) | 8 µg/mL (≈ 21.9 µM) | > 8 µg/mL | 1.5 µg/mL (≈ 4.1 µM) | 1 µg/mL (≈ 2.74 µM) | 0.19 µg/mL (≈ 0.52 µM) | ≤ 0.015 µg/mL | 1 µg/mL (≈ 2.74 µM) | 8 µg/mL (≈ 21.9 µM) | 4 µg/mL (≈ 10.9 µM) | 4 µg/mL (≈ 10.9 µM) | 0.5 µg/mL (≈ 1.37 µM) | 0.047 µg/mL (≈ 0.129 µM) | 8 µg/mL (≈ 21.9 µM) | MIC [21]: 0.094 µg/mL (≈ 0.257 µM)
C[C@@H](O)[C@H]1C(=O)N2C(C(=O)O)=C(S[C@@H]3CN[C@H](C(=O)N(C)C)C3)[C@H](C)[C@H]12 [MEROPENEM] | – | – | – | – | – | – | – | 1 µg/mL (≈ 2.61 µM) | 2 µg/mL (≈ 5.22 µM) | – | – | – | – | – | – | – | – | – | – | – | –
